Experimental data as given in ChEMBL document CHEMBL1667733, “Cytotoxic amide alkaloids from Piper boehmeriaefolium” (J Nat Prod, 2011).
Values after ≈ are worked out from the molar mass of the structure shown. Active and inactive are the calls of the source. No cut-off for these calls is given here.

Test system: HeLa
Assay: Cytotoxicity against human HeLa cells after 72 hrs by MTT assay
Type: functional, cell-based
Summary of the method: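 HeLa cells in log-phase growth, harvested with 0.01% trypsin, seeded at 3.0 × 10^3 cells/well and grown overnight at 37 °C in humidified 5% CO2. Six concentrations (100.00, 33.33, 11.11, 3.70, 1.23, 0.41 µg/mL) added in triplicate. After 72 h at 37 °C, MTT added for 3 h more, supernatant removed, DMSO added. Absorbance read at 550 nm against 690 nm reference. Doxorubicin positive control.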

Row | Structure (SMILES) | Activity | IC50
1 | CCCCC/C=C/C=C/C(=O)NCCc1ccc(O)c(OC)c1 | inactive | 
2 | O=C(/C=C/C=C/CC/C=C/c1ccc2c(c1)OCO2)N1CCCC1 |  | 13.7 µg/mL (≈ 42.2 µM)
3 | O=C(/C=C/CCCC/C=C/c1ccc2c(c1)OCO2)N1CCCC1 [BRACHYAMIDE B] |  | 15 µg/mL (≈ 45.7 µM)
4 | COc1cc(CCC(=O)n2cccc2)cc(OC)c1OC | inactive | 
5 | O=C(CC/C=C/CCCC/C=C/c1ccc2c(c1)OCO2)N1CCCC1 |  | 12.2 µg/mL (≈ 34.3 µM)
6 | COc1cccc2c1C(=O)c1c(O)c3c(c(O)c1C2=O)C[C@@](O)(C(=O)CO)C[C@@H]3O[C@H]1C[C@H](N)[C@H](O)[C@H](C)O1 [DOXORUBICIN] |  | 0.163 µg/mL (≈ 0.3 µM)
7 | CCCCC/C=C/C=C/C=C/C(=O)N1CCCC1 | inactive | 
8 | O=C(CCCCCCC/C=C/c1ccc2c(c1)OCO2)N1CCCC1 |  | 2.67 µg/mL (≈ 7.77 µM)
9 | CCCCC/C=C/C=C/C(=O)NCC[S+](C)[O-] (stereo not drawn) | inactive | 
10 | O=C(CCCCCC/C=C/c1ccc2c(c1)OCO2)N1CCCC1 |  | 17.9 µg/mL (≈ 54.5 µM)
11 | O=C(/C=C/C=C\CC/C=C/c1ccc2c(c1)OCO2)N1CCCC1 |  | 7.42 µg/mL (≈ 22.8 µM)
12 | COc1cc(CCC(=O)n2cccc2)cc(OC)c1O | inactive | 
13 | O=C(/C=C/C=C/CCCC/C=C/c1ccc2c(c1)OCO2)N1CCCC1 |  | 11.6 µg/mL (≈ 32.8 µM)
